Here are results for 12 molecules from ChEMBL document CHEMBL1126311, “Novel functional M1 selective muscarinic agonists. 2. Synthesis and structure-activity relationships of 3-pyrazinyl-1,2,5,6-tetrahydro-1-methylpyridines. Construction of a molecular model for the M1 pharmacophore” (J Med Chem, 1992).

The target in experiment [1] is T1, Muscarinic acetylcholine receptor M1 (Rattus norvegicus, UniProt P08482).
T1 sequence (P08482 whole entry): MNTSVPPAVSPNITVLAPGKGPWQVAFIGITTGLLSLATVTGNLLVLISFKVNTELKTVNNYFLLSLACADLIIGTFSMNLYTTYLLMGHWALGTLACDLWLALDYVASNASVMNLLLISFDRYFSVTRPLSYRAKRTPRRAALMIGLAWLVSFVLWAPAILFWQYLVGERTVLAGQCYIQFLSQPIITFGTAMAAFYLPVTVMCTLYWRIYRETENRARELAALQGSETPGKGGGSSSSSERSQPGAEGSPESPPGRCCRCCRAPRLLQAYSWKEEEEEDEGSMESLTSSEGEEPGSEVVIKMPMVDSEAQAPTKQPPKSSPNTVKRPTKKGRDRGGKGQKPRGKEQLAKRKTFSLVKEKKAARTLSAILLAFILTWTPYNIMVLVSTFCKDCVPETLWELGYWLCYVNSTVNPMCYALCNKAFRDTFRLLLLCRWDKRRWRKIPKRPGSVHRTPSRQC
In words: Displacement of [3H]oxotremorine-M (Oxo-M) from rat hippocampus muscarinic acetylcholine receptor M1. It is filed as tissue-based.

The target in experiment [2] is T1, Muscarinic acetylcholine receptor M1. As to the kind of experiment: Displacement of [3H]pirenzepine (Pz) from rat hippocampus muscarinic acetylcholine receptor M1. It is filed as tissue-based.
The target is the same in experiment [3]. In words: In vitro binding affinity against rat hippocampus M1 receptor using [3H]pirenzepine (Pz) as radioligand. Type of experiment: tissue-based. The essentials:
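Male Sprague-Dawley rat hippocampal P2 membranes (10 mg tissue wet weight, about 0.1 mg protein) with 1 nM [3H]pirenzepine in 20 mM Tris-Cl pH 7.4 containing 1 mM MnCl2, 1 mL, 60 min at 25 °C.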

Experiment [4] is filed under the species Oryctolagus cuniculus. In words: (§1) Efficacy at M1 receptor measured by the ability to inhibit the electrically stimulated twitch of the rabbit vas deferens. It is filed as functional. The procedure, abridged: (§2)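 Cumulative concentration-effect curves with additions at 20-min intervals in two tissues; read-out twitch height decrease; if inhibition ≥50%, curves repeated in at least six tissues.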

Experiment [5] concerns the target T1, Muscarinic acetylcholine receptor M1. In words: In vitro binding affinity against rat hippocampus M1 receptor using [3H]oxotremorine-M (Oxo-M) as radioligand. Type of experiment: tissue-based. The essentials:
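Male Sprague-Dawley rat hippocampal P2 membranes (10 mg tissue wet weight, about 0.1 mg protein) with 3 nM [3H]oxotremorine-M in 20 mM Tris-Cl pH 7.4, 1 mL, 15 min at 25 °C.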

For experiment [6], the species on record is Oryctolagus cuniculus. The description is as §1. Type of experiment: functional, organism-based. The essentials:
as §2

Molecules are shown by their SMILES.

On to `CN1CCC=C(c2nccnc2Cl)C1`, for which the IC50 is 276 nM in experiment [1] and greater than 1000 nM in experiment [2].

For `COc1nccnc1C1=CCCN(C)C1`, the IC50 was determined as 840 nM in experiment [3] and 850 nM in experiment [5]. The Max in experiment [4] worked out at 0%.

Regarding `CCCCCCOc1nonc1C1=CCCN(C)C1`, the Max in experiment [4] came to 47%.

`CCCOc1nsnc1C1=CCCN(C)C1` had a Max in experiment [4] of 25%.

Turning to `CCOc1nccnc1C1=CCCN(C)C1`, the IC50 in experiment [3] is 175 nM; in experiment [5] it was 200 nM. This molecule yielded a Max in experiment [4] of 14%.

As for `CCCOc1nccnc1C1=CCCN(C)C1`, the figures for the IC50 in experiment [3] and in experiment [5] were 65 nM and 58 nM, respectively. The molecule also displayed a Max in experiment [4] of 4%.

Take `CCCCCSc1nccnc1C1=CCCN(C)C1`: the IC50 in experiment [3] is 10 nM; in experiment [5], 13 nM. In experiment [4], this molecule displayed a Max of 18%.

On to `CCCCOc1nccnc1C1=CCCN(C)C1`, for which the IC50 in experiment [3] and in experiment [5] was 17 nM each time. The molecule further returned a Max in experiment [4] of 0%.

For the molecule `CCCCCCSc1nccnc1C1=CCCN(C)C1`, the IC50 was found to be 28 nM in experiment [3], 224 nM in experiment [6] and 44 nM in experiment [5]. For the same molecule, the Max in experiment [4] came to 62%.

Regarding `CCCCCOc1nccnc1C1=CCCN(C)C1`, the values for the IC50 in experiment [3] and in experiment [5] were 16 nM and 19 nM, respectively. Moreover, the Max in experiment [4] was found to be 29%.

In experiment [4], `CCCCCCNc1nsnc1C1=CCCN(C)C1` had a Max of 65%.

`CCCCCCOc1nccnc1C1=CCCN(C)C1`: the IC50 in experiment [3] amounted to 17 nM; in experiment [6], 266 nM; in experiment [5], 20 nM. Moreover, the Max in experiment [4] was found to be 93%.
